Screening results deposited in PubChem by several laboratories.
This is one part of a sample in which hits are shown more often than they occur.
PfGluPho inh – PfG6PD enzyme inhibitors, primary screen, biochemical, fluorescence intensity, uHTS; actives 0.78% (n = 350,000); PfGluPho enzyme, NADPH resazurin-diaphorase fluorescence; inhibition, % at 20 µM;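 active = inhibition reaching at least a set limit at 20 µM in the primary screen, cut at about 59% in these data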;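 also: 0% = DMSO wells with substrate and 100% = DMSO wells lacking glucose-6-phosphate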
Diaphorase inh – diaphorase inhibitors and chemical oxidizers, primary screen, counter-screen for diaphorase-coupled primary assays, biochemical, uHTS, resorufin fluorescence; diaphorase resazurin-to-resorufin fluorescence, NADH, 16 min; bacterial (C. kluyveri) enzyme, not human; inhibition, % at 20 µM; actives 0.69% (n = 190,000); AID 1217, 2008;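 active = primary screen inhibition at 20 µM above a set limit, cut at about 50% in these data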;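 also: plate controls were DMSO with full reaction for no effect and wells lacking NADH for full effect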
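Test system: diaphorase enzyme from Clostridium kluyveri; amount: diaphorase at 0.14 U/mL in enzyme working solution; detection: fluorescence of resorufin formed from resazurin, Ex 544/Em 590 nm; times: reaction incubation of 16 min at room temperature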
G6PDH CS – L. mesenteroides G6PDH inhibitors, counter-screen for G6PDH-coupled screening assays, biochemical, Leuconostoc mesenteroides enzyme; Purified L. mesenteroides G6PDH, diaphorase/resazurin coupled fluorescence, 45 min; inhibition, % at 5 µM; AID 1020, 2008; glucose-6-phosphate dehydrogenase [Leuconostoc mesenteroides]; actives 0.12% (n = 200,000)
Redox H2O2 prof – compounds producing H2O2 with reducing agent – biochemical, NIH compound library profiling, artefact control for MLSCN library redox annotation, primary screen. DTT-dependent redox cycling H2O2, phenol red/HRP absorbance; 100% = 100 µM peroxide control, 0% = buffer. activation, % at 10 µM. actives 0.03% (n = 200,000). AID 878, 2007;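 active = activation of at least 50% relative to the plate's high and low controls in the primary single-dose screen; inactive = activation below 50%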;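 also: compound incubated with DTT at 0.8 mM final as the reducing agent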
Diaphorase act – compounds boosting diaphorase resazurin reduction – biochemical, uHTS, resorufin fluorescence, counter-screen for diaphorase-coupled primary assays, primary screen | Diaphorase/resazurin coupled assay, 16 min; hits give high values; 1 = vehicle wells, 0 = NADH-free wells | activation factor at 20 µM | actives 0.005% (n = 190,000) | AID 1229, 2008;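 active = diaphorase activity raised at least twofold by the compound at 20 µM; inactive = activation factor below 2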
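Test system: Clostridium kluyveri diaphorase, purified enzyme; input: enzyme 0.07 U/mL final; buffer or medium: 50 mM HEPES pH 7.4 with 4.542 mM MgCl2, 0.005% Tween 20; also added: 0.114 mM NADH and 0.1 mM resazurin, final amounts; schedule: 16 min enzyme reaction, ambient temperature; technique: fluorescence of resorufin, 544 nm excitation, 590 nm emission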
Lmaj promast – Leishmania major promastigote growth inhibition, primary screen; Leishmania major promastigotes, resazurin fluorescence viability; inhibition, % at 10 µM; actives 9% (n = 200,000);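 also: promastigotes grown with compound for 44 hours at 28 °C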
Lmaj promast 1uM – Leishmania major promastigote growth inhibition, confirmation, 1 µM repeat of primary hits; actives 13% (n = 1,100); L. major promastigote growth, resazurin fluorescence, 48 h; inhibition, % at 1 µM; shares compounds with Lmaj promast; AID 1258, 2008;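 active = inhibition above about 50% in both repeat tests, limit read from the data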
* marks the source's active call; other numbers are inactive results; ? = inconclusive; / = no result given; ! = a repeat was not active. Rule as the data show it, unless noted: active = inhibition above about 50%; inactive = the rest.

SMILES	PfGluPho inh	Diaphorase inh	G6PDH CS	Redox H2O2 prof	Diaphorase act	Lmaj promast	Lmaj promast 1uM
Cc1ccc(SCc2nc(N)nc(Nc3ccccc3C)n2)cc1C	27.5	15.5	-8.9	0.3	0.8	10.8	/
N#C/C(=C\c1ccc(N2CCCC2)c([N+](=O)[O-])c1)c1nc2ccccc2[nH]1	7.7	13.7	4.8	-4.1	0.9	6.2	/
CC(CCc1ccccc1)NCc1ccncc1 (stereo not given)	-22.4	8.4	-0.9	1.6	0.9	88.5*	17.0
CC(=O)NC(CCS(C)(=O)=O)C(=O)Nc1ccc(Oc2ccccc2)cc1 (stereo not given)	-25.5	1.2	1.4	-0.7	1	-10.7	/
CCc1nnc(NC(=O)C2Cc3ccccc3CN2S(=O)(=O)CC)s1 (stereo not given)	6.9	13.2	1.7	-0.9	0.9	-1.7	/
Cc1ccc(N(CC(O)CON=C2c3ccccc3-c3ccccc32)S(C)(=O)=O)cc1 (stereo not given)	23.6	25.3	0.3	-0.2	0.7	100.0*	?
Cc1ccc(N2CN(Cc3cccnc3)CNC2=S)c(C)c1	-8.2	8.2	0.2	3.2	0.9	85.7*	45.9
CCn1c(=O)n(CC)c2cc(S(=O)(=O)Nc3cc(C)cc(C)c3C#N)ccc21	-7.7	6.8	3.7	0.2	0.9	12.7	/
CCOc1ccc(S(=O)(=O)N2Cc3ccccc3CC2C(=O)NCCCn2ccnc2)cc1 (stereo not given)	-3.0	7.3	1.1	2.2	0.9	98.2*	-7.6
CCCCOn1c(C)c(C(=O)OCC)c2c3nonc3ccc21	3.2	/	/	2.2	/	5.8	/
COCCCN(C(=O)c1cc(-c2ccco2)nc2ccccc12)c1c(N)n(Cc2ccccc2)c(=O)[nH]c1=O	-9.5	/	/	/	/	/	/
O=C(NCc1ccc(N2CCCC2=O)cc1)c1cn(CCc2ccccc2)nn1	-0.8	9.6	3.0	0.4	0.9	56.4*	18.8
Cc1cc(C)cc(OCC(=O)Nc2ccc3c(c2)OCO3)c1	-3.8	14.3	12.2	-0.8	0.9	61.9*	16.8
CNC(=S)/N=C/NOCc1ccc(Cl)cc1Cl	24.4	11.1	-3.7	0.0	0.9	57.7*	15.2
COc1ccc(N(C(=O)CCC(=O)Nc2cc(C)on2)C(C(=O)NC2CCCC2)c2ccco2)cc1 (stereo not given)	4.1	8.9	-1.9	0.2	0.9	20.0	/
COc1cc(C(=O)N2CCN(C)C(C)C2)ccc1OC1CCN(C(C)=O)CC1 (stereo not given)	-3.1	/	/	/	/	/	/
O=c1c(Cl)nc2cc(Cl)ccc2n1CCNc1ncc(C(F)(F)F)cc1Cl	2.4	7.7	-8.2	1.8	0.9	100.7*	100.9*
Cc1ccc(O)c(C(=O)CC(=O)c2ccc(C(C)(C)C)cc2)c1	-21.8	/	/	/	/	/	/
Cc1ccccc1CC(=O)NCCN1CCOCC1	-0.6	/	/	/	/	/	/
Cc1ccc(/C=N/Nc2cc(C)nc(N3CCOCC3)n2)cc1	10.9	/	/	/	/	/	/
CCc1ccc(NC(=O)C(C)OC(=O)Cn2[nH]c(=O)c3ccccc3c2=O)cc1 (stereo not given)	11.2	/	/	/	/	/	/
Cc1csc(NC(=O)CSc2nnc(-c3ccc(S(=O)(=O)N4CCCC4)cc3)o2)n1	-20.6	14.9	4.2	1.0	0.9	99.3*	-3.0
O=C(O)c1cc(NC(=O)c2ccccc2[N+](=O)[O-])ccc1O	-22.2	14.9	9.9	0.0	0.9	-9.5	/
Cc1cccc(CSc2cccc3cccnc23)c1	58.8	7.1	6.6	-4.6	0.9	100.3*	-9.0
OCCN1CCN(C(=S)c2ccc(Br)cc2)CC1	43.4	7.7	2.6	-3.7	0.9	68.1*	-1.6
SMILES	PfGluPho inh	Diaphorase inh	G6PDH CS	Redox H2O2 prof	Diaphorase act	Lmaj promast	Lmaj promast 1uM
COC(=O)c1cccc(Cn2c(Cl)c(/C=N/Nc3ccccc3C)sc2=O)c1	7.5	16.9	-4.9	0.0	0.8	57.9*	63.6*
CCCCS(=O)(=O)/C=C\C=C/S(=O)(=O)CCCC	23.4	-1.6	-0.6	-1.6	1	100.7*	94.4*
CC(=O)Oc1ccc2c(C)cc(=O)oc2c1	-7.9	8.9	1.0	0.1	0.9	-5.0	/
CC(C)(C)n1nnnc1CN(Cc1cccnc1)Cc1ccccc1Cl	-1.5	0.9	3.1	0.1	1	75.0*	2.6
CC1=C(OC(=O)C(C)(C)C)C(C)(C)C(c2ccccc2)OC1=O (stereo not given)	-22.0	17.3	13.7	-0.2	0.8	55.5*	-0.4
Cc1ccccc1NC(=O)CCNS(=O)(=O)c1ccc2c(c1)CCC(=O)N2	-5.8	/	/	/	/	/	/
Fc1ccc(-c2cc(-c3nnc4n3CCCCC4)c3ccccc3n2)cc1	-6.0	13.4	-10.2	-0.3	0.9	52.4*	-12.4
O=C(O)c1ccc(OCC(O)Cn2c3ccccc3c3ccccc32)cc1 (stereo not given)	0.7	/	/	/	/	/	/
Cc1ccc(OCC(=O)Nc2nnc(S(=O)(=O)N3CCC(C)CC3)s2)cc1	-5.9	/	/	/	/	/	/
Cc1ccc(-c2cc(C(F)F)nc(NCc3cccnc3)n2)cc1	9.4	28.1	6.2	-6.7	0.7	57.2*	2.8
CC1CCC2(CC1)NC(=O)N(CC(=O)Nc1ccc(F)cc1)C2=O (stereo not given)	-9.2	/	/	/	/	/	/
CCc1noc(C)c1C(=O)OCC(=O)c1ccccc1OC	-4.8	/	/	/	/	/	/
COc1nc(OC)nc(Oc2ccc([N+](=O)[O-])cc2Cl)n1	8.6	-0.7	11.1	-0.4	1	-12.3	/
Clc1ccc2nnnc(-c3ccccc3)c2c1	-10.3	15.4	-2.1	-0.1	0.8	85.7*	3.8
CN1CCCCc2c1[nH]c1ccccc1c2=O	11.5	14.1	2.6	0.2	0.9	98.2*	-2.8
CCOC(=O)COc1ccc(/C=C2/SC(=Nc3ccccc3)N(Cc3cccnc3)C2=O)cc1OC	1.4	23.5	2.8	0.2	0.8	59.6*	-8.1
Cc1csc(=O)n1CC(=O)OCC(=O)Nc1cc(Cl)ccc1[N+](=O)[O-]	-6.4	/	/	/	/	/	/
O=C1C=C(NCCc2ccccc2)C2(CCCCC2)O1	-17.1	6.6	12.3	-0.4	0.9	-4.6	/
c1cnc2c(c1)ccc1cccnc12	-17.8	-6.2	52.7*	0.5	1.1	100.4*	52.5*!
O=C(NC1CCN(Cc2ccccc2)CC1)c1cccc(S(=O)(=O)Nc2ccc(F)cc2)c1	1.8	/	/	/	/	/	/
CCOC(=O)c1ccccc1NC(=O)Cc1sc(-c2cccnc2)nc1-c1ccc(C)cc1	/	8.8	4.9	0.1	0.9	96.9*	-3.8
CC1Oc2ccccc2C=C1/C=N/Nc1ccc(C(=O)O)cc1 (stereo not given)	-6.7	/	/	/	/	/	/
